Each structure is given as a SMILES string. Among all 1,300 compounds or so, about 65 (5%) were called active. The list is a sample of the results. Potency and affinity values are given separately. Unmarked numbers belong to inactive results.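 How the source made its calls: active means growth inhibition reaching a set limit at one or more tested doses; inactive means the rest.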

A short description of this assay: wild-type E. coli BW25113 antibacterial activity – OD615, dose response (AID 638). As to conditions: at 100 µM (top of the series) unless noted. The procedure, abridged: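 Material – E. coli BW25113 wild type · Medium – Kanamycin-supplemented LB broth · Doses – compound dilution series for dose-response · Incubation – 20 h compound exposure, 37 °C · Technique – optical density (absorbance) at 615 nm · Read-out basis – IC50 from 4-parameter logistic, bounds fixed 0–100% · Control set – chloramphenicol at 30 µM final as inhibition control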
As for `CC1CCC(C(C)C)C(OC(=O)COC(=O)c2ccc(=O)[nH]c2)C1` (stereo not drawn), the growth inhibition was 1.53%.
With `COc1ccc(C2CC(c3ccccc3)n3nc(NC(=O)c4cccs4)nc3N2)cc1` (stereo not drawn), the growth inhibition is 3.83%.
The value for `O=C(Nc1nnc(-c2ccccc2)o1)c1nc2ccccc2s1` was -11.8%; that for `CSc1nc2ccc(NS(=O)(=O)c3ccc4c(c3)OCCO4)cc2s1` was -7.17%; that for `Cc1cccc(C)c1NC(=O)C(c1cccs1)N(Cc1ccco1)C(=O)Cn1nnc2ccccc21` (stereo not drawn) was -8.04%.
For the compound `O=C1CC(c2ccco2)CC2=C1C1c3ccccc3C(=O)N1c1ccccc1N2` (stereo not drawn), the growth inhibition is -3.27%.
The value for `C=CCn1c(SCC(O)Cn2c3ccccc3c3ccccc32)nnc1-c1ccco1` (stereo not drawn) was -9.43%.
Take `CC(C)(C)C(=O)Cn1c(=N)n(Cc2ccccc2)c2ccccc21`: the growth inhibition is 1.06%.
The value for `Cc1cc(N2CCN(C(c3ccccc3)c3ccccc3)CC2)n2ncnc2n1` was 6.9%.
The value for `COc1cc(-c2nc(Cc3ccccc3Cl)no2)cc(OC)c1OC` was 8.5%; that for `Clc1ccc(C2=Nn3c(nnc3-c3n[nH]c4c3CCC4)SC2)cc1Cl` was 1.98%; that for `Cc1ccc(-c2csc3ncnc(Sc4nnc(CN5CCCCCC5=O)o4)c23)cc1` was 5.4%.
On to `CC1CCN(c2nc3ccccc3nc2C(C#N)S(=O)(=O)c2ccccc2)CC1` (stereo not drawn), for which the growth inhibition is -11.4%.
The value for `CCc1nc(N2CCCCC2)c2oc3ccccc3c2n1` was -1.03%; that for `CCOC(=O)N1CCN(c2nc(N(c3ccccc3)c3ccccc3)nc(-n3ccnc3)n2)CC1` was -3.06%; that for `Cc1ccc(Cn2ccc(NC(=O)c3cc(CC(C)C)on3)n2)cc1` was 0.62%.
The value for `CCCCCCOC(=O)C(C#N)c1nc2ccccc2nc1N1CCN(C)CC1` (stereo not drawn) was 12.3%.
In the case of `COC(=O)c1ccccc1NC(=O)N1c2ccccc2CC1C` (stereo not drawn), the growth inhibition is 3.49%.
The value for `CCSc1nnc(NC(=O)CSc2nccn2-c2cccc(C)c2C)s1` was 2.99%.
Take `CCCc1nc(SCC(=O)N2CCC(Cc3ccccc3)CC2)c2c(=O)n(C)c(=O)n(C)c2n1`: the growth inhibition is -7.24%.
The value for `O=C(Nc1ccc(N2CCN(C(=O)c3ccco3)CC2)c(Cl)c1)c1c(F)c(F)c(F)c(F)c1F` was -3.01%.
The value for `O=C(Cn1c2c(c(-c3ccccc3)cc1=O)CCCC2)N1CCCCCC1` was 3.36%; that for `CC1=C(C(=O)OCC(C)C)C(c2cc3c(cc2Br)OCO3)NC(=O)N1C` (stereo not drawn) was 12.5%.
The value for `Cc1onc(-c2ccccc2)c1C(=O)Nc1nnc(COc2ccc(Cl)cc2)s1` was -9.06%.
For the compound `Cc1ccc(-n2c(=O)[nH]cc(C(=O)Nc3ccc4c(c3)OCCO4)c2=O)cc1C`, the growth inhibition is -5.27%.
The value for `CCCc1cc(C(=O)Nc2cccc(Cl)c2)no1` was 12.5%; that for `COc1ccc(S(=O)(=O)Nc2ccc(S(=O)(=O)N3CCCCC3)cc2)cc1` was -5.18%.
The value for `CCOC(=O)N1CCN(C(=O)COc2ccc(S(=O)(=O)Nc3ccc(OCC)cc3)cc2)CC1` was 3.01%.
The value for `O=C(CN(Cc1ccc2c(c1)OCO2)C(=O)CSc1nc2ccccc2o1)NC1CCCCC1` was -6.97%; that for `N#Cc1nc(Cc2ccccc2)oc1NCc1ccccc1Cl` was 14.5%.
On to `Cc1onc(-c2c(F)cccc2Cl)c1C(=O)Nc1nc2c(s1)CCCC2`, for which the growth inhibition is -5.05%.
The value for `CCCOc1ccc2oc(=O)c3c(c2c1)CCCN3C(=O)CN1CCc2ccccc2C1` was 0.92%; that for `COc1ccc(CNC(=O)c2cc(-c3ccccc3OC)on2)cc1` was 10.6%; that for `Cc1ccc(C2c3c(-c4ccccc4O)n[nH]c3C(=O)N2Cc2ccncc2)cc1` (stereo not drawn) was -4.25%.
The value for `CC1CCCc2sc3nc(NCc4ccco4)n4ncnc4c3c21` (stereo not drawn) was -3.17%; that for `O=C(OC1CCc2ccccc2C1=O)c1ccccc1O` (stereo not drawn) was 9.44%; that for `CC1=CC(C)(C)N2C(=O)C3(SCC(=O)N3c3ccc(O)cc3)c3cc(C)cc1c32` (stereo not drawn) was 1.81%.
On to `COC(=O)c1ccc(NC(=O)CN2CCN(c3cccc(Cl)c3)CC2)cc1`, for which the growth inhibition was -2.21%.
As for `COc1nc(N(c2ccccc2)c2ccccc2)nc(-n2ccnc2)n1`, the growth inhibition is 12.7%.
In the case of `CCOc1ccccc1N1CCN(Cc2ccc(Br)s2)CC1`, the growth inhibition is -0.45%.
The value for `CCc1nc2ccccc2c(=O)n1NC(=O)c1c(O)c2cccc3c2n(c1=O)CCC3` was -13.7%; that for `C=C(C)COc1ccc(-c2n[nH]c(C)c2-c2ccccc2OC)c(O)c1` was 8.4%.
The value for `O=C(NCc1ccco1)c1cc2sccc2n1Cc1ccccc1` was -6.37%; that for `CCOC(=O)C1=C(C)NC(SCC(=O)Nc2cc(C)on2)=C(C#N)C1c1cccs1` (stereo not drawn) was 3.97%; that for `Cc1ccccc1CSc1nc2n(n1)C(c1cccs1)C1=C(CCCC1=O)N2` (stereo not drawn) was -14.8%.
The value for `Cc1ccc(C)c(Cn2c(CN(C)Cc3ccccc3)nc3c2c(=O)n(C)c(=O)n3C)c1` was -10%; that for `CC(C)Cn1c(=O)c(C(=O)Nc2cnccn2)c(O)c2ccccc21` was 16.1%.
Consider `O=C(c1cccc(COc2ccc(Cl)cc2Cl)c1)N1CCN(c2ccccn2)CC1`, for which the growth inhibition is -14.7%.
The value for `CCN(CC)S(=O)(=O)c1ccc2[nH]cc(C(=O)NCCC3=CCCCC3)c(=O)c2c1` was -6.85%; that for `O=C(Nc1ccc(N2CCN(C(=O)c3ccco3)CC2)c(Cl)c1)c1cccs1` was -1.45%.
The value for `Cn1c(=O)c(C(=S)NC(=O)C2CC2)c(N)n(Cc2ccccc2)c1=O` was -3.57%; that for `CCOC(=O)c1cc2sccc2n1Cc1ccc(C#N)cc1` was -10.3%.
For `CCOC(=O)c1c(-c2cccs2)csc1NC(=O)CN1CC(C)OC(C)C1` (stereo not drawn), the growth inhibition was -7.6%.
Consider `N#CC1=C(N)NC(SCc2ccccc2)=C(C#N)C12CCCCC2`, for which the growth inhibition was 12.1%.
On to `O=C(NC1CCCC1)c1sc(=S)n2c1[nH]c(=O)c1ccccc12`, for which the growth inhibition is -2.92%.
The value for `O=C(Nc1nc2ccccc2s1)C1CCCN1S(=O)(=O)c1ccc(Cl)cc1` (stereo not drawn) was -7.08%; that for `C=CCOC(=O)C(C#N)c1nc2ccccc2nc1N1CCCC1` (stereo not drawn) was -1.85%; that for `O=c1[nH]c(=O)n(C2CCCCCC2)c(O)c1C=NCc1ccc(F)cc1` was -0.14%.
The value for `CCc1ccc2[nH]c(=O)c(C(c3nnnn3CCOC)N3CCN(c4ccc(F)cc4)CC3)cc2c1` (stereo not drawn) was -0.14%; that for `Cn1c(=O)c2c(nc(N3CCCCCC3)n2Cc2cccc3ccccc23)n(C)c1=O` was -1.26%.
The value for `CCOC(=O)Cc1c(C)nc2c(-c3cccc(Br)c3)c[nH]n2c1=O` was 7.94%.
Turning to `CCCCCn1c(N2CCC(Cc3ccccc3)CC2)nc2c1c(=O)[nH]c(=O)n2C`, the growth inhibition is -11.3%.
The value for `COc1ccc(Cl)cc1N1CCN(CCNC(=O)Nc2ccccc2C)CC1` was -2.62%; that for `CC1=C(C#N)c2nc(N)c(C#N)c(C)c2/C1=C\c1ccccc1` was -0.01%; that for `CCOC(=O)c1cnc(-n2nc(C)cc2C)nc1NC1CCCCC1` was -4.22%.
The value for `O=C(CSc1nnc2scc(-c3ccccc3)n12)Nc1nsc(-c2ccccc2)n1` was -9.04%; that for `Cc1nn(-c2ccccc2)c(C)c1C(=O)Nc1nnc(-c2ccco2)o1` was 9.7%; that for `CCSc1nnc(NC(=O)c2nc(-c3ccccc3)n(-c3ccccc3)n2)s1` was -4.83%.
Turning to `Cc1cccc(N2C(N)=C(C#N)C(C#N)(C#N)C2c2ccccc2)c1` (stereo not drawn), the growth inhibition was -0.76%.
The value for `CCOc1ccc(S(=O)(=O)Nc2cccc(Cl)c2)cc1` was 20% (active); that for `CC(C)(C)N1C(=O)Cc2c1nc(N)c1c(N)nc(N3CCCCC3CO)c(C#N)c21` (stereo not drawn) was -2.72%; that for `CCn1c(=O)c(C(=O)Nn2c(C)nc3ccccc3c2=O)c(O)c2ccccc21` was 2.63%.
Consider `COc1ccc(C2c3sc(=O)[nH]c3SC3C4CCC(C4)C23)cc1` (stereo not drawn), for which the growth inhibition was 0.8%.
For the compound `COc1ccc(-c2cc3nc4c(c(N5CCC6(CC5)OCCO6)n3n2)CCCC4)cc1`, the growth inhibition is 0.64%.
The value for `COc1ccc2nc(SCC(=O)N(C)C3CCCCC3)c(C#N)cc2c1` was -2.36%; that for `COc1ccc(-c2noc(Cc3ccc(Cl)cc3)n2)cc1OC` was 7.9%; that for `CCC(Oc1ccccc1)C(=O)Nc1ccc(-c2nnc(-c3ccco3)o2)cc1` (stereo not drawn) was -9.73%.
The value for `Nc1nc(CN2CCN(c3cccc(Cl)c3)CC2)nc(N2CCCc3ccccc32)n1` was 4.24%.
The value for `CN1C(=O)C2(OCC(COc3ccc(Cl)cc3)O2)c2ccccc21` (stereo not drawn) was -7.83%; that for `COc1ccc(-c2nnc(SCc3cc(C)cc(C)c3)o2)cc1` was -1.05%; that for `O=C(Nc1nnc(-c2ccc(Cl)cc2)o1)c1ccccc1Br` was 5.98% [at 50 µM].
As to `CCCCCOC(=O)c1ccc(NC(=O)c2ccco2)cc1`, the growth inhibition was -0.06%.
In the case of `CN(C)c1ccc(/C=N/n2ncc3ccccc32)cc1`, the growth inhibition is -3.99%.
`O=c1n(Cc2ccccc2)c2cc(Cl)cnc2n1Cc1ccccc1`: the growth inhibition was 6.2%.
The value for `Cc1nc2c(C(=O)NCc3ccc4c(c3)OCO4)c[nH]n2c(=O)c1Cc1ccccc1F` was 0.77%; that for `O=C1OC(c2ccc(O)cc2)(c2ccc(O)cc2)c2ccccc21` was 24.6% (active).
The value for `Cc1ccc(O)c(C(=O)CC(=O)c2cccc(F)c2)c1` was 11.9%; that for `Cn1c(=O)n(CCCOc2ccc(Br)cc2)c2ccccc21` was 9.45%.
The value for `Cc1cccnc1NC(=O)c1c(O)c2cccc3c2n(c1=O)CCC3` was 0.91%; that for `O=C(CN1CCN(S(=O)(=O)c2ccc(F)cc2)CC1)Nc1ccc(Cl)c(C(F)(F)F)c1` was 1.58%; that for `Cc1nc2c(C(=O)NCCC3=CCCCC3)c[nH]n2c(=O)c1Cl` was 5.42%.
As for `O=c1c2c(nc3c(-c4cccc5ccccc45)c[nH]n13)CCC2`, the growth inhibition is -1.35%.
The value for `Cc1onc(-c2ccccc2)c1C(=O)OCC(=O)c1ccccc1` was 1.87%.

Values taken from PubChem BioAssay AID638 (SRMLSC, 2007).
